# An excerpt weighted towards active compounds, which were near 2.1% of everything screened.
# DNMT1 block = blocks human DNA methyltransferase DNMT1. P26358. DNMT1 molecular beacon, Hinp1I cleavage, fluorescence. inhibition (reported as % activation of signal), % at 10 µM. 360,000 tested, 0.83% active; in the data active = inhibition above about 50%
# Scp-1 inhibitor = blocks human Scp-1 phosphatase activity. inhibition, % at 20 µM. 340,000 tested, 0.88% active. Q9GZU7. Recombinant Scp1, phosphopeptide, malachite green phosphate absorbance;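 active = inhibition above about 50% at 20 µM, limit read from the data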;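 also: plate controls were DMSO wells with enzyme for no effect and wells lacking enzyme for full effect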
#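 Test system: SCP-1 catalytic domain; Buffer or medium: Acidic Tris acetate buffer with magnesium and detergent; Also added: Phosphorylated 17-residue peptide substrate; Compound: single 20 µM dose, 1% DMSO; Schedule: enzyme reaction 45 min at room temperature, colour 5 min, stabilisation 30 min; Signal: Phosphate-binding colour reagent, absorbance read at 630 nm.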
# STEP block = inhibitors of human striatal-enriched phosphatase STEP; inhibition, % at 20 µM; 360,000 tested, 0.25% active; recombinant STEP, OMFP fluorogenic substrate, fluorescence; AID 588621; P54829;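 active = inhibition at 20 µM, scaled per plate between control wells, above about 37%, limit read from the data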;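 also: 0% = DMSO with enzyme and substrate and 100% = substrate only without enzyme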
# Target sequence (P54829 whole entry, looked up): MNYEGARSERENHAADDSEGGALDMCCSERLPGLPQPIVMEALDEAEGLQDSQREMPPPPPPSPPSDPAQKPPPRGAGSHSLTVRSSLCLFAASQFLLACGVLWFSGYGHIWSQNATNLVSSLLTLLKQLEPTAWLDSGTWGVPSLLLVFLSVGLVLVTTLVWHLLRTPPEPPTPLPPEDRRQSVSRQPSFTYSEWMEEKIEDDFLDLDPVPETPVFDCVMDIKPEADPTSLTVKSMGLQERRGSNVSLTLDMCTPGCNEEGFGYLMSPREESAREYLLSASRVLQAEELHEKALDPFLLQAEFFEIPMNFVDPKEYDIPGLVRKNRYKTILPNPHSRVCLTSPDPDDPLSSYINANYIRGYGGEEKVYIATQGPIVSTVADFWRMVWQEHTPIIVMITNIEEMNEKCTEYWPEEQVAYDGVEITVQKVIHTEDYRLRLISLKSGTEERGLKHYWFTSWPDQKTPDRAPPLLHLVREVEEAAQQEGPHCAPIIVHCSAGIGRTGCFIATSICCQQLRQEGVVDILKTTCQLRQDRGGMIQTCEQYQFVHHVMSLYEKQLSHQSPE
#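 Assay system: isolated STEP enzyme / Timing: 20 min at room temperature, dark / Doses: 20 µM, 1% DMSO / Technique: fluorescence intensity, excitation 480 nm, emission 540 nm / Reagent: fluorogenic phosphatase substrate OMFP at 25 µM final / Measure: percent inhibition scaled to no-enzyme and uninhibited-enzyme controls, plate-pattern corrected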
# GRK2 aptamer HTS = blocks RNA aptamer binding to human GRK2 | inhibition of aptamer binding, % at 10 µM | bead flow cytometry, FAM-aptamer displacement from GRK2 | AID 488847 | 330,000 tested, 0.59% active;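 active = inhibition of aptamer binding above 40%, roughly 3 SD of noise, on plates passing a quality check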;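 also: median bead fluorescence of bound FAM aptamer so fluorescent compounds give negative values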
# SUMO1-SIM PPI = modulators of human SUMO1-mediated protein-protein interactions. inhibition, % at 20 µM. 360,000 tested, 0.33% active. P63165. SUMO1 binding to a labelled peptide, TR-FRET, 1 h; in the data active = inhibition above about 37%
# LMPTP inh = LMPTP (human) inhibition | recombinant LMPTP-A, OMFP fluorogenic substrate, fluorescence intensity | inhibition, % at 20 µM | 360,000 tested, 0.22% active;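 active = compounds that cut the enzyme signal by at least half of the control window in the single-dose screen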;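 also: plate controls were DMSO wells with enzyme plus substrate for no effect and substrate without enzyme for full effect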
# Target sequence (P24666 whole entry, looked up): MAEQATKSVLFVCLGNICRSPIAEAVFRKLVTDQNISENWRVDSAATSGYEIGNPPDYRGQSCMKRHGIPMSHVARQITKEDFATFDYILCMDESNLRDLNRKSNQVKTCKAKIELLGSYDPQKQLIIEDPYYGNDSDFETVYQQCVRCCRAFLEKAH
#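 Test system – LMPTP-A phosphatase enzyme · Quantity – 0.625 nM LMPTP-A final · Reagent – OMFP substrate, 400 µM final · Dosing – one test concentration per compound, 20 µM, with 3% DMSO overall · Timing – 50 min enzyme reaction at room temperature, protected from light · Detection – fluorescence intensity · Controls – substrate-only low control, DMSO enzyme-plus-substrate high control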
# Beacon interf DR = shows spectral interference in the DNMT1 beacon assay | molecular beacon fluorescence, spectral interference counter-screen | shares compounds with DNMT1 block | IC50, µM | AID 602382 | 200 tested, under 10 active; call rule not given here
# DNMT1 inh conf = DNMT1 inhibition confirmation, single concentration | shares compounds with DNMT1 block | DNMT1 molecular beacon HinP1I cleavage, fluorescence | inhibition, % at 10 µM | 2,300 tested, 8% active | AID 602385;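 active = average inhibition of at least 30% in the single-concentration confirmation test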
# DNMT1 interf = beacon fluorescence artifact counter-screen; 2,300 tested, 1% active; shares compounds with DNMT1 block; activation (fluorescence interference), % at 10 µM; DNMT1 molecular beacon spectral interference counterscreen, fluorescence 485/520; AID 602387;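 active = activation of at least 30% at 10 µM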;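 also: DNMT1 catalytic domain with a HinP1I cleavage step and a FAM/dabcyl DNA beacon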
# The depositor's hits bear a star; x = no result given.
SMILES,DNMT1 block,Scp-1 inhibitor,STEP block,GRK2 aptamer HTS,SUMO1-SIM PPI,LMPTP inh,DNMT1 inh conf,DNMT1 interf,others
N#CCSc1nc2ccccc2c(=O)n1CCCC(=O)NCc1ccco1,7.3,-0.3,-3.6,1.0,-2.1,-1.3,x,x,
COc1ccc(C(=O)Nc2ccccc2C(=O)Nc2cccc(C)n2)cc1,83.3*,7.6,-0.9,1.0,1.0,0.3,14.6,4.5,
CC(=O)Nc1ccc(S(=O)(=O)NCC(CCC(=O)O)C(F)(F)F)cc1 (stereo not drawn),59.9*,0.6,-3.3,2.0,0.3,-1.8,-0.2,3.9,
N#Cc1cnn(Cc2ccccc2)c1N,71.5*,-8.5,-1.8,0.0,2.8,-4.6,2.0,2.6,
O=C(O)C1CCN(c2ncccn2)CC1,81.1*,3.6,-3.1,0.0,-1.4,0.1,1.8,2.2,
Fc1ccc(Nc2nc(-c3ccncc3)nc3ccccc23)cc1F,56.0*,-12.5,13.9,0.0,18.6,13.1,6.5,1.4,
COc1ccc(CNC(=O)CCC(=O)N2CCN(S(=O)(=O)c3cc([N+](=O)[O-])ccc3C)CC2)cc1,-1.8,-7.6,4.4,x,-20.8,1.0,x,x,
Cc1ccc(-c2nc3ncccc3o2)cc1NC(=O)Cc1ccc(Cl)cc1,76.3*,-12.1,-4.1,0.0,1.4,-1.0,3.4,4.4,
Cc1ccc(Cn2cc(CN3CC(N4CCCC4)CS3(=O)=O)nn2)cc1 (stereo not drawn),x,x,x,x,-2.7,-1.2,x,x,
Clc1ccc(-c2nnc3sc(-c4ccc(Br)o4)nn23)cc1,112.5*,-3.6,3.7,0.0,-2.1,-0.6,60.5*,47.8*,
COc1cccc2c1C(=O)c1c(O)c3c(c(O)c1C2=O)C[C@@](O)(C(=O)CO)C[C@@H]3O[C@H]1C[C@H](N)[C@H](O)[C@H](C)O1,-177.2,-16.4,-29.6,27.0,-28.0,9.9,x,x,
CCc1cc(=O)oc2cc(C)c(CN3CCCCC3)c(O)c12,8.7,-10.8,10.3,2.0,36.6,-0.3,x,x,
O=c1[nH]nnc2c1sc1nc(N3CCOCC3)c3c(c12)CCCC3,94.6*,-2.5,0.2,0.0,-0.6,-13.8,6.6,9.9,
COc1ccc(NS(=O)(=O)c2cccc(C(=O)N/N=C/c3ccc4c(c3)OCCO4)c2)cc1,59.6*,-3.7,-2.7,2.0,4.2,-1.2,3.9,1.4,
CC(=C\C(=O)O)/C(=C/c1ccc(C)o1)C(=O)O,77.7*,55.7*,-0.6,13.0,-1.3,-2.4,9.4,14.1,
COc1ccc(NC(=O)/C=C/c2ccc(Br)o2)cn1,50.5*,11.2,1.0,7.0,-6.8,13.6,-1.4,0.5,
O=C(CNC(=O)c1ccc([N+](=O)[O-])cc1)N/N=C\c1ccc(OC(=O)c2ccccc2)cc1,85.3*,-4.8,1.1,0.0,-6.5,2.2,38.3*,-0.1,Beacon interf DR=>99
CC12CCC(=O)N1C(C(=O)Nc1ccc(Br)cc1Cl)CS2 (stereo not drawn),-1.9,-1.8,-0.4,0.0,2.5,-0.5,x,x,
CCCCCCc1cc2cc(-c3nnc(-c4cc(OC)c(OC)c(OC)c4)o3)c(=O)oc2cc1O,x,0.4,x,0.0,x,x,x,x,
Cc1ccc(-c2cc(-c3ccco3)c(C#N)c(=O)[nH]2)cc1,57.9*,22.1,4.4,1.0,-0.3,49.1*,-0.1,-2.3,
O=C(Cc1ccc(Cl)cc1)Nc1ccc(NC(=O)c2ccccc2)cc1,55.8*,2.7,0.9,0.0,1.3,16.2,2.7,5.8,
O=C1Cc2cccc(=O)c(O)c2C(=O)O1,80.8*,x,22.0,x,9.8,0.3,10.1,2.1,
CCCCC(=O)Nc1ccc(N2CCCC2)cc1,76.9*,-3.6,4.0,0.0,-7.4,9.3,1.4,3.1,
CC(C(=O)Nc1ccc2c(c1)OCO2)N(C)CC(=O)Nc1ccc(Cl)cc1 (stereo not drawn),-4.3,-2.4,-0.3,x,2.7,-0.7,x,x,
Cc1ccccc1OCc1nnc(SCC(=O)Nc2ccc3nc(SCC(=O)Nc4ccccc4)sc3c2)n1C,56.0*,-0.9,0.2,0.0,1.8,1.0,1.7,-0.5,
SMILES,DNMT1 block,Scp-1 inhibitor,STEP block,GRK2 aptamer HTS,SUMO1-SIM PPI,LMPTP inh,DNMT1 inh conf,DNMT1 interf,others
Cc1nn(CCc2nc(-c3ccco3)cs2)c2[nH]c(=O)cc(C(F)(F)F)c12,60.6*,19.6,7.5,3.0,32.2,2.1,0.2,-1.8,
Cc1ccc(-c2nc3ncccc3o2)cc1NC(=O)COc1ccccc1,-0.9,-1.0,-0.4,5.0,5.3,0.8,x,x,
COc1ccc(CCNC(=O)C2CCCN(S(=O)(=O)c3ccccc3)C2)cc1 (stereo not drawn),82.5*,-1.8,0.5,0.0,-2.2,-0.5,1.6,2.1,
COc1cccc(C(=O)Nc2ccccc2C(=O)NCC2CCCO2)c1 (stereo not drawn),-0.9,-10.7,-0.9,2.0,1.4,0.4,x,x,
O=C(Nc1ccc(N2CCCC2)cc1)c1cc2ccccc2o1,64.6*,0.1,0.6,0.0,-26.7,26.3,4.0,-1.6,
O=C(Nc1nc(-c2ccco2)c(-c2ccco2)s1)c1c(F)cccc1Cl,69.7*,-8.6,1.2,3.0,5.5,5.3,6.2,21.9,
O=C(Nc1nnc(S(=O)(=O)N2CCN(c3ccc(F)cc3)CC2)s1)c1ccccc1,-0.7,-2.4,0.3,2.0,3.2,1.1,x,x,
O=C(Cn1cncc1-c1ccc([N+](=O)[O-])cc1)Nc1cccc2ccccc12,50.1*,13.2,1.6,0.0,-13.9,5.8,7.3,-3.2,
O=C1CC(c2ccco2)Sc2nc3ccccc3n21 (stereo not drawn),55.9*,-0.2,6.7,3.0,10.8,1.0,5.0,5.2,
O=C(NCc1ccco1)C1Cc2ccccc2CN1C(=O)c1ccco1 (stereo not drawn),3.5,36.1,-0.7,0.0,3.4,2.8,x,x,
CCCCN(C(=O)c1cccc(-n2cccc2)c1)c1c(N)n(CCC)c(=O)[nH]c1=O,62.4*,69.8*,7.8,4.0,12.9,4.4,4.6,6.3,
Cc1ccc(C(C)C)cc1OCC(=O)Nc1ccc(-n2cnnn2)cc1,-1.0,-2.3,-1.1,x,-1.6,1.7,x,x,
CC(C)/C=C/C(=O)N1CCC(N2CCC(C(=O)NCC3CCCO3)CC2)CC1 (stereo not drawn),50.0*,x,1.7,x,-2.2,2.7,3.3,4.2,
CCOC(=O)c1c(N)n(CCOC(=O)c2cccs2)c2nc3ccccc3nc12,100.1*,-0.4,4.9,2.0,37.6,4.5,6.9,5.9,
COc1ccc(NC(=O)c2ccccc2NC(=O)CSc2ccccc2)cc1,3.0,-4.6,-3.1,0.0,-0.8,-1.4,x,x,
